ChEMBL document CHEMBL2069242, “Structure and activity relationship in the (S)-N-chroman-3-ylcarboxamide series of voltage-gated sodium channel blockers” (Bioorg Med Chem Lett, 2012)
pIC50: −log10 of the molar value. Converted amounts (≈) assume the structure as drawn. The source made the active and inactive calls. The rule behind the calls is not given here.

How the values were obtained:
[1] = biological target: Sodium channel protein type 9 subunit alpha (Homo sapiens, UniProt Q15858); assay: Inhibition of human NaV1.7 expressed in HEK293 cells by whole-cell voltage clamp assay; assay type: cell-based
Summary of the method: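 Human NaV1.7 α-subunit stably expressed in HEK293 cells. Currents were recorded by perforated whole-cell automated planar patch clamp (IonWorks Quattro) in D-PBS external solution with 5.5 mM glucose. Cells were held at −65 mV, and a train of eight 30 ms steps to −20 mV at 3 Hz was applied. Half-log serial dilutions were made in DMSO, giving 0.3% DMSO in the recording solution.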

[2] = biological target: Sodium channel protein type 5 subunit alpha (Homo sapiens, UniProt Q14524); assay: Inhibition of human NaV1.5 expressed in CHO cells by IonWorks assay; assay type: cell-based
[3] = Solubility of the compound; assay type: physicochemical
Liver microsomes [4] = assay: Intrinsic clearance in rat liver microsomes assessed per ug of protein; assay type: ADME, Microsome
Liver microsomes [5] = assay: Intrinsic clearance in human liver microsomes assessed per ug of protein; assay type: ADME, Microsome
[6] = biological target: Voltage-gated inwardly rectifying potassium channel KCNH2 (Homo sapiens, UniProt Q12809); assay: Inhibition of human ERG expressed in CHO cells by IonWorks HT assay; assay type: cell-based
[7] = biological target: Serotonin (5-HT) receptor (Homo sapiens) (UniProt P30939+P41595+Q13639+P28222+P46098+P08908+P28221+P28223+P28335+P28566+P34969+P50406+P47898+A5X5Y0+O95264+Q70Z44+Q8WXA8); assay: Activity at 5HT receptor; assay type: protein assay
Rattus norvegicus [8] = assay: Dose normalized AUC in Sprague-Dawley rat at 3 umol/kg, iv; assay type: ADME, organism-based; details: in vivo
Summary of the method: (§1)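 Rat pharmacokinetics used fasted male Sprague–Dawley rats, three animals per administration route per compound. The intravenous dose was 3 µmol/kg, with a separate oral arm.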

[9] = Volume of distribution at steady state in Sprague-Dawley rat at 3 umol/kg, iv; assay type: ADME, organism-based; details: in vivo, read-out: Vdss; summary of the method: as §1
[10] = Half life in Sprague-Dawley rat at 3 umol/kg, iv; assay type: ADME, organism-based; details: in vivo; summary of the method: as §1
[11] = Clearance in Sprague-Dawley rat at 3 umol/kg, iv; assay type: ADME, organism-based; details: in vivo; summary of the method: as §1
Rattus norvegicus [12] = assay: Dose normalized AUC in Sprague-Dawley rat at 10 umol/kg, po; assay type: ADME, organism-based; details: in vivo; summary of the method: as §1
[13] = Cmax in Sprague-Dawley rat at 10 umol/kg, po; assay type: ADME, organism-based; parameters: dose 10 umol/kg, route oral; details: in vivo; summary of the method: as §1
[14] = Tmax in Sprague-Dawley rat at 10 umol/kg, po; assay type: ADME, organism-based; details: in vivo; summary of the method: as §1
[15] = Half life in Sprague-Dawley rat at 10 umol/kg, po; assay type: ADME, organism-based; details: in vivo; summary of the method: as §1
[16] = Oral bioavailability in Sprague-Dawley rat at 10 umol/kg; assay type: ADME, organism-based; details: in vivo; summary of the method: as §1
[17] = biological target: T1, Alpha-2B adrenergic receptor (Homo sapiens) (UniProt P18089); assay: Displacement of [3H]rauwolscine from adrenergic alpha2B receptor at 10 uM
T1 sequence (whole entry): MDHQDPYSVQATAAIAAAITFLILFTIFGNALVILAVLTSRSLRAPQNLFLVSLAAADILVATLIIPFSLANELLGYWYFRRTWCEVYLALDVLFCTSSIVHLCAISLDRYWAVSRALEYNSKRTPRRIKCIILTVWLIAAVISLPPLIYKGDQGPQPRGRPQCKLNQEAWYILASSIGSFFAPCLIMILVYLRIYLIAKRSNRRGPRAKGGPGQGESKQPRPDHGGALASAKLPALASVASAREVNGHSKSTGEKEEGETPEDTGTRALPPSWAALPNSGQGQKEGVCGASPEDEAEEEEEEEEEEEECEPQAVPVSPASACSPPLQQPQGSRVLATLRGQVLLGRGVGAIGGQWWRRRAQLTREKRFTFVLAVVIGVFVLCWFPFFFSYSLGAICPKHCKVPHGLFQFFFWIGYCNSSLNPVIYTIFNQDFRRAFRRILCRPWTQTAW

[18] = biological target: T2, Sodium-dependent dopamine transporter (Homo sapiens, UniProt Q01959); assay: Displacement of [125I]RTI-55 from DAT at 10 uM
[19] = biological target: T3, Growth hormone secretagogue receptor type 1 (Homo sapiens, UniProt Q92847); assay: Displacement of [125I]ghrelin from GHS receptor at 10 uM
[20] = biological target: T2, Sodium-dependent dopamine transporter; assay: Displacement of [125I]RTI-55 from DAT
[21] = biological target: T3, Growth hormone secretagogue receptor type 1; assay: Displacement of [125I]ghrelin from GHS receptor
[22] = biological target: T4, 5-hydroxytryptamine receptor 1A (Homo sapiens) (UniProt P08908); assay: Activity at 5HT1A receptor
T4 sequence (whole entry): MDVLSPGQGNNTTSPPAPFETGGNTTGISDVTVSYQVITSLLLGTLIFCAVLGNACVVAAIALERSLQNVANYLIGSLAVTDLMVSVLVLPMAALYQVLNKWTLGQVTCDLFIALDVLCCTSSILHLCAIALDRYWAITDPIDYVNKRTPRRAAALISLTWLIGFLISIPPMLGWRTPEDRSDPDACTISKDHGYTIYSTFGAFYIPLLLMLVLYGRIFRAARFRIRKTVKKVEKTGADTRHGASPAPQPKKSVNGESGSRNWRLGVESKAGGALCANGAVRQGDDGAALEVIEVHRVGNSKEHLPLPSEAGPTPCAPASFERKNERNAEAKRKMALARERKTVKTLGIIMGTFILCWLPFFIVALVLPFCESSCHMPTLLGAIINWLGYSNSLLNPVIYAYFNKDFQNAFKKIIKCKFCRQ

[23] = biological target: 5-hydroxytryptamine receptor 1B (Homo sapiens) (UniProt P28222); assay: Activity at 5HT1B receptor

Chain of Sodium channel protein type 9 subunit alpha (Q15858 whole entry): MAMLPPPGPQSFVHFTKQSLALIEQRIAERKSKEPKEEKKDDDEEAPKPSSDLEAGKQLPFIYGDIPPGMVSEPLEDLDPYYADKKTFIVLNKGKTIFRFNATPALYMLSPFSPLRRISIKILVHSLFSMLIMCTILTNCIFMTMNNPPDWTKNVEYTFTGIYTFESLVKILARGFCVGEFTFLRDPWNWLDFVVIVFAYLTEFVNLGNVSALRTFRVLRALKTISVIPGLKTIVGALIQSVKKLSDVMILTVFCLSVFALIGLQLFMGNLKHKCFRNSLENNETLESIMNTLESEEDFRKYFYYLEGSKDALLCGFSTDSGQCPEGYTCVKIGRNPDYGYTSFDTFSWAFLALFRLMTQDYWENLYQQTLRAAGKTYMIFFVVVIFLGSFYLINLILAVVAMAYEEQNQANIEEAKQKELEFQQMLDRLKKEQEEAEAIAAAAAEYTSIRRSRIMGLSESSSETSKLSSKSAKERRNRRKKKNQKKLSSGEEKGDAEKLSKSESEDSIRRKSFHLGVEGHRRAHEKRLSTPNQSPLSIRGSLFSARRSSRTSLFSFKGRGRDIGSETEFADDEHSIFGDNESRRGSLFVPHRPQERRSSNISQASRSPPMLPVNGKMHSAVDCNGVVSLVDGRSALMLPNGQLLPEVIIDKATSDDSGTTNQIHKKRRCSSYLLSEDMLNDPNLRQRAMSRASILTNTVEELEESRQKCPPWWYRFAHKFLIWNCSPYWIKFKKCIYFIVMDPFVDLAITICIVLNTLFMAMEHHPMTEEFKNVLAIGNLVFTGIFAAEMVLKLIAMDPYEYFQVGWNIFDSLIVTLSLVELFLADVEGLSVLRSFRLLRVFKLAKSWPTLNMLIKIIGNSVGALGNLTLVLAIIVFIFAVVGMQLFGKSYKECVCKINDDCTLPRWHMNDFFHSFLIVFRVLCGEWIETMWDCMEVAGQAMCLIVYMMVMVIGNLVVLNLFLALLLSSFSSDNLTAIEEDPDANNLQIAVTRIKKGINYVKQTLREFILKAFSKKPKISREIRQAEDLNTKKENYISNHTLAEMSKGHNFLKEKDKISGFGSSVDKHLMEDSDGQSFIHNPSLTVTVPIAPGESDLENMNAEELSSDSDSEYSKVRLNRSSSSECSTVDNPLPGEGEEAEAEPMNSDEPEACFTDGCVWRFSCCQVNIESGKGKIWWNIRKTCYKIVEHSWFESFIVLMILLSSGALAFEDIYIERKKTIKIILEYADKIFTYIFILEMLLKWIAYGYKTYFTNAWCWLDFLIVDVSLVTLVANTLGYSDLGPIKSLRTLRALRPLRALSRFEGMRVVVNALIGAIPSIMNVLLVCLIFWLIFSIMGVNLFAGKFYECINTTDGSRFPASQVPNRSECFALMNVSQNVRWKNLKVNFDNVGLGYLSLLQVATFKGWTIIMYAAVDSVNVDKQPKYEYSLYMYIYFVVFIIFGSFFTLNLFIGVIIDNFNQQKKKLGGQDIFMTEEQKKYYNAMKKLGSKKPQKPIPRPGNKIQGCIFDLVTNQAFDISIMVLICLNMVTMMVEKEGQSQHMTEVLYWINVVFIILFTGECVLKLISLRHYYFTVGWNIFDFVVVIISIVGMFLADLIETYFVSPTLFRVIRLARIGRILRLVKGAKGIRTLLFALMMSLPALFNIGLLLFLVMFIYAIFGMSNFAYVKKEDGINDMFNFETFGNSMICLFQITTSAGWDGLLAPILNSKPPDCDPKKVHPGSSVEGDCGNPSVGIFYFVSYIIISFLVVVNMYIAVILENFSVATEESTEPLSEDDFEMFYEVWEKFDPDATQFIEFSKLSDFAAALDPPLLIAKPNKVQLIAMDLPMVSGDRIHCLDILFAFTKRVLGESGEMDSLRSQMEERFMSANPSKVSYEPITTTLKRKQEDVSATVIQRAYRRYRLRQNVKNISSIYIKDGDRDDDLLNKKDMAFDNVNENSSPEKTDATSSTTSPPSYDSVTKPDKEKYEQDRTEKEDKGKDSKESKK
Chain of Sodium channel protein type 5 subunit alpha (Q14524 whole entry): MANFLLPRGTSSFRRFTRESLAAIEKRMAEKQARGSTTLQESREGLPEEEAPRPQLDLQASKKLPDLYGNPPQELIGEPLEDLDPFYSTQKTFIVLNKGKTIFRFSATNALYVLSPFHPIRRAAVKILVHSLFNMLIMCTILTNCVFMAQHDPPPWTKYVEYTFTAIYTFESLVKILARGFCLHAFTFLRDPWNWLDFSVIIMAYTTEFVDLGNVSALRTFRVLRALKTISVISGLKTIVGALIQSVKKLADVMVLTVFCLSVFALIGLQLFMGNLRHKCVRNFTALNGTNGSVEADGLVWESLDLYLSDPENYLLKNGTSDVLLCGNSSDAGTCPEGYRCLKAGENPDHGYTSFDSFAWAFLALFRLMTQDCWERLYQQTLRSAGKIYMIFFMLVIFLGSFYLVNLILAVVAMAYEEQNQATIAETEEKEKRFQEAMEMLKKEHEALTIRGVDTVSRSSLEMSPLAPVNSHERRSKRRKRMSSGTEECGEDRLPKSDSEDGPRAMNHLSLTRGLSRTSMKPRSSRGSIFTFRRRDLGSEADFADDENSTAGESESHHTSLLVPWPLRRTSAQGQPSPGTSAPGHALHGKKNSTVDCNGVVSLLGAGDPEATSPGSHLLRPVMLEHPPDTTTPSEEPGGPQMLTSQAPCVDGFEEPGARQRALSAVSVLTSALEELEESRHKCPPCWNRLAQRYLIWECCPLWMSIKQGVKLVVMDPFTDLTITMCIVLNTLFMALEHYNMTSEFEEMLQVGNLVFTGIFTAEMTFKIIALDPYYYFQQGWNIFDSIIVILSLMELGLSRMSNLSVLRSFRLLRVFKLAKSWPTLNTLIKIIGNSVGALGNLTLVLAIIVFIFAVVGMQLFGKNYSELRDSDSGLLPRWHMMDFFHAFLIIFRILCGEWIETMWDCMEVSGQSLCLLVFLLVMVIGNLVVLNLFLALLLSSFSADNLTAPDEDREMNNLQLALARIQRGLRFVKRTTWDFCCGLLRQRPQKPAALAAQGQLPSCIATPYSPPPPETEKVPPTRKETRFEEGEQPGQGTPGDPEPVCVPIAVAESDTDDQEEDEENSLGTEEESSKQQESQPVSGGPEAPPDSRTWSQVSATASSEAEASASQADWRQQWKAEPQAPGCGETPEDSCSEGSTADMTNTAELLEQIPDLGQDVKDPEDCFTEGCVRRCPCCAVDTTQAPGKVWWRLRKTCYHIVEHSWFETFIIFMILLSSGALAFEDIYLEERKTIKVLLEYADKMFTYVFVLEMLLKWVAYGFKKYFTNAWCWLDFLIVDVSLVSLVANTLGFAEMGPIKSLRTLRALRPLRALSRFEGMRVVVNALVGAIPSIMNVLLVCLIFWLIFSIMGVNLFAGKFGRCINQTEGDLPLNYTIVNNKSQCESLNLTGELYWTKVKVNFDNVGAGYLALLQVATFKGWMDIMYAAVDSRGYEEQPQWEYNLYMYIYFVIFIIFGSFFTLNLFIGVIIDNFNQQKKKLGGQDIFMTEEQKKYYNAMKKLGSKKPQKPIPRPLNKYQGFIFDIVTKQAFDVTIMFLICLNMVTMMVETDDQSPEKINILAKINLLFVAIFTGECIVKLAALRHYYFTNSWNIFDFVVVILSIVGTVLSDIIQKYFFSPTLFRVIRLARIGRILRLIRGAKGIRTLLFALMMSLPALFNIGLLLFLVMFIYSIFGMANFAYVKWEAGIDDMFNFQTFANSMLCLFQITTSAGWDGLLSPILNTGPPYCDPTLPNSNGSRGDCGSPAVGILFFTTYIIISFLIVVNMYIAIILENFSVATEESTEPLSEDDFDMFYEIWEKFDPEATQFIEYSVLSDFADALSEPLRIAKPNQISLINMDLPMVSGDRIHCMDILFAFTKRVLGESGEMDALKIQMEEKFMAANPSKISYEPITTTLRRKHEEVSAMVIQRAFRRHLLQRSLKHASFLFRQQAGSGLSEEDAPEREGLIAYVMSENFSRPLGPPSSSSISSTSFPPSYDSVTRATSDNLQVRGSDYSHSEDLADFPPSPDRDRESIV
Chain of Voltage-gated inwardly rectifying potassium channel KCNH2 (Q12809 whole entry): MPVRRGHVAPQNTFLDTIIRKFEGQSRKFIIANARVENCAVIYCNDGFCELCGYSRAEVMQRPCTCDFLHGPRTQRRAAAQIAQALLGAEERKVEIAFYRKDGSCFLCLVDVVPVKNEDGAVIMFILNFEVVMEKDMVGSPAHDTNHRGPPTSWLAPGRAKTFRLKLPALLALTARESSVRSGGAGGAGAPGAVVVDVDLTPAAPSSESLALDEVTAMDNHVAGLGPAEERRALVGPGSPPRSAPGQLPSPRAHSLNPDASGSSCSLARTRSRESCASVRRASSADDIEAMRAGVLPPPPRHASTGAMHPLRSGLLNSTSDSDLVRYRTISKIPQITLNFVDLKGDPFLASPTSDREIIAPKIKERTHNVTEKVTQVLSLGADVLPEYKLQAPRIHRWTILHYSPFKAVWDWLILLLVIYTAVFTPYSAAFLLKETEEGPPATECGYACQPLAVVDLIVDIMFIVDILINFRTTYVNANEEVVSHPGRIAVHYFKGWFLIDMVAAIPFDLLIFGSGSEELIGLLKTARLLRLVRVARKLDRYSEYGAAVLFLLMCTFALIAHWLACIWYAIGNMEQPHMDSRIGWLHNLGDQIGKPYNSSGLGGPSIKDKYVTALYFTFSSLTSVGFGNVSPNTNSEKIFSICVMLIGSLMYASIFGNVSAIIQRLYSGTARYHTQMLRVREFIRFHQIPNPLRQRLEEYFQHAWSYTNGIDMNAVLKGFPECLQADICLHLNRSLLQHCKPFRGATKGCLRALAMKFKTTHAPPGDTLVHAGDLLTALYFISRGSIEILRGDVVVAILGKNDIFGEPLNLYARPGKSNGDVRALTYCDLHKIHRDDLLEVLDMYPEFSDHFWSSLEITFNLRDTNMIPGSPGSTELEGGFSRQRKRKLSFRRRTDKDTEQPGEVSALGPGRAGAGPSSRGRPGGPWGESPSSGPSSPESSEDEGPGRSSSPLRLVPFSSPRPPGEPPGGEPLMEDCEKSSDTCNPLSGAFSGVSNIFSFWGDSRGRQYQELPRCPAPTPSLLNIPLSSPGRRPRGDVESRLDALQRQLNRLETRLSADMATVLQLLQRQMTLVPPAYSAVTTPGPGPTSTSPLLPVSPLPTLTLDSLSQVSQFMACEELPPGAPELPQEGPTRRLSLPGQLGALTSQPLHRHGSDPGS

| pIC50 [1] | solubility [3] [µM] | CLint (Liver microsomes [4]) [µL/min/mg] | CLint (Liver microsomes [5]) [µL/min/mg] | Compound | pIC50 [2] | pIC50 [6] | other results |
| --- | --- | --- | --- | --- | --- | --- | --- |
| 6.10 | 18 (≈ 9.32 µg/mL) |  |  | Cc1cc(-c2cccc3c2C[C@H](NC(=O)c2ccc(OCCOCC(F)(F)F)nc2)CO3)cnc1CO | 5.30 |  |  |
|  | < 1 | < 10 | < 10 | COc1ncc(-c2cccc3c2C[C@H](NC(=O)c2ccc(OCC(F)(F)F)nc2)CO3)cn1 | 5.20 |  |  |
| 6.00 | 2 (≈ 0.829 µg/mL) |  | 78 | O=C(N[C@@H]1COc2cccc(-c3ccncc3)c2C1)c1ccc(OC(F)(F)F)cc1 | 5.40 | 5.60 |  |
| 5.70 | 27 (≈ 11.8 µg/mL) | 18 | 2.5 | CN1CCN(c2cccc3c2C[C@H](NC(=O)c2ccc(OC(F)(F)F)cc2)CO3)CC1 | 5.70 | 5.10 |  |
|  | 3 (≈ 1.42 µg/mL) | < 10 | < 10 | COc1ncc(-c2cccc3c2C[C@H](NC(=O)c2ccc(OCCC(F)(F)F)nc2)CO3)cn1 | 5.40 |  |  |
|  | 1.1 (≈ 0.525 µg/mL) | 10 | 19 | COc1ncc(-c2cccc3c2C[C@H](NC(=O)c2ccc(OCC(F)(F)F)nc2)CO3)cc1F | 5.40 |  |  |
| 4.60 | 306 (≈ 120 µg/mL) |  |  | COCCn1nc(C)c(C(=O)N[C@@H]2COc3cccc(-c4ccncc4)c3C2)n1 | < 4.50 |  |  |
| 6.80 | 54 (≈ 27.2 µg/mL) | < 10 | 11 | O=C(N[C@@H]1COc2cccc(-c3ccc(CO)nc3)c2C1)c1ccc(OCCOCC(F)(F)F)nc1 | 5.10 | 4.80 |  |
| 6.50 | 211 (≈ 91.3 µg/mL) | 4 | 14 | Cc1nn(-c2ccccc2)nc1C(=O)N[C@@H]1COc2cccc(N3CCN(C)CC3)c2C1 | 5.30 | 5.10 | Activity [7]: Active |
| 6.80 | 58 (≈ 26.6 µg/mL) | < 10 | 10 | O=C(N[C@@H]1COc2cccc(-c3ccc(CO)nc3)c2C1)c1ccc(OCC(F)(F)F)nc1 | 5.20 | 5.00 | Activity [7]: inactive; AUC/dose (Rattus norvegicus [8]): 0.4 kg·h/L; Vd [9]: 11 L/kg; half-life [10]: 3.8 h; clearance [11]: 42.2 mL/min/kg; AUC/dose (Rattus norvegicus [12]): 0.27 kg·h/L; Cmax [13]: 380 nM; Tmax [14]: 1.5 h; half-life [15]: 3.5 h; bioavailability [16]: 66.3%; inhibition [17]: 55%; inhibition [18]: 80%; inhibition [19]: 98%; pIC50 [20]: 5.70; pIC50 [21]: 6.70; Activity [22]: inactive; Activity [23]: inactive |
|  | 5 (≈ 2.07 µg/mL) |  |  | O=C(N[C@@H]1COc2cccc(-c3cccnc3)c2C1)c1ccc(OC(F)(F)F)cc1 | 5.50 |  |  |
|  | 9 (≈ 3.86 µg/mL) | 77 | 59 | O=C(N[C@@H]1COc2cccc(-c3ccncc3)c2C1)c1ccc(OCC(F)(F)F)nc1 | 5.50 | 5.20 |  |
| 6.10 | 18 (≈ 9.32 µg/mL) | < 10 | 12 | CC(O)c1ccc(-c2cccc3c2C[C@H](NC(=O)c2ccc(OCCOCC(F)(F)F)nc2)CO3)cn1 (some centres not stated) | 5.00 |  |  |
| 6.10 | 82 (≈ 36.9 µg/mL) | < 10 | < 10 | CN1CCN(c2cccc3c2C[C@H](NC(=O)c2ccc(OCC(F)(F)F)nc2)CO3)CC1 | 5.30 | 5.10 |  |
| 6.30 | 17 (≈ 7.81 µg/mL) | < 10 | 15 | O=C(N[C@@H]1COc2cccc(-c3ccnc(CO)c3)c2C1)c1ccc(OCC(F)(F)F)nc1 | 5.20 |  | Activity [7]: inactive |
| 6.20 | 379 (≈ 176 µg/mL) | < 10 | < 10 | CN1CCN(c2cccc3c2C[C@H](NC(=O)c2ccc(OCCC(F)(F)F)nc2)CO3)CC1 | 5.30 | 4.90 |  |
| 7.10 | < 1 | < 10 | 16 | Cc1cnc(-c2cccc3c2C[C@H](NC(=O)c2ccc(OCC(F)(F)F)nc2)CO3)cn1 | < 5.50 | < 4.50 |  |
| 6.80 | 4 (≈ 1.84 µg/mL) | 9 |  | Cc1ccc(-n2nc(C)c(C(=O)N[C@@H]3COc4cccc(N5CCN(C)CC5)c4C3)n2)c(C)c1 | 5.60 |  | CLH (Liver microsomes [5]): Stable |
| 6.30 | 82 (≈ 37.6 µg/mL) | < 10 | < 10 | Cc1cnc(-c2cccc3c2C[C@H](NC(=O)c2ccc(COCC(F)(F)F)nc2)CO3)cn1 | 4.70 |  |  |
|  | 29 (≈ 12.5 µg/mL) | 64 | 161 | O=C(N[C@@H]1COc2cccc(-c3cccnc3)c2C1)c1ccc(OCC(F)(F)F)nc1 | 5.50 |  |  |
| 6.60 | 145 (≈ 68.8 µg/mL) | < 10 | < 10 | COc1ncc(-c2cccc3c2C[C@H](NC(=O)c2ccc(COCC(F)(F)F)nc2)CO3)cn1 | 5.00 | 4.80 |  |
|  | 23 (≈ 10.2 µg/mL) | 38 | 318 | O=C(N[C@@H]1COc2cccc(-c3cncnc3)c2C1)c1ccc(OCCC(F)(F)F)nc1 | 5.40 |  |  |
|  | 2 (≈ 0.823 µg/mL) |  |  | Cc1nn(-c2ccccc2)nc1C(=O)N[C@@H]1COc2cccc(-c3ccncc3)c2C1 | < 4.50 | 5.40 |  |
| 6.00 | 1 (≈ 0.424 µg/mL) | 82 | 361 | CCCCOc1ccc(C(=O)N[C@@H]2COc3cccc(N4CCN(C)CC4)c3C2)cc1 | < 5.20 | 5.20 |  |
|  | 396 (≈ 156 µg/mL) |  |  | COCCn1nc(C)c(C(=O)N[C@@H]2COc3cccc(-c4cccnc4)c3C2)n1 | < 4.50 |  |  |
|  | 393 (≈ 154 µg/mL) |  |  | Cc1nn(CC(C)C)nc1C(=O)N[C@@H]1COc2cccc(-c3cccnc3)c2C1 | < 4.50 |  |  |
| 6.90 | < 1 | 14 | 14 | COc1cnc(-c2cccc3c2C[C@H](NC(=O)c2ccc(OCC(F)(F)F)nc2)CO3)cn1 | < 4.60 | < 4.50 |  |
| < 5.00 |  | 21 | 16 | COc1cnc(-c2cccc3c2C[C@@H](NC(=O)c2ccc(COCC(F)(F)F)nc2)CO3)cn1 |  |  |  |
|  | 6.5 (≈ 2.89 µg/mL) | < 10 | < 10 | Cc1ncc(-c2cccc3c2C[C@H](NC(=O)c2ccc(OCC(F)(F)F)nc2)CO3)cn1 | 5.30 | 5.00 |  |
